Only some compounds are listed: those with a hit (about 1.9% of all), similar ones and a draw of the others.
procasp3 activ: activators of human procaspase-3 D3A mutant, primary screen, biochemical, absorbance, PC-3 D3A mutant, single concentration. recombinant procaspase-3 D3A, Ac-DEVD-pNA absorbance 405 nm. Caspase-3 (Homo sapiens), P42574. activation, % at 8.5 µM. actives 0.11% (n = 330,000);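 active means activation above the mean of all tested compounds plus 3 SD, cut at about 21% in these data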;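 further: 0% = DMSO alone and 100% = DMSO wells spiked with extra 5 µM PC-3 D3A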
Target sequence (P42574 whole entry D9A/D28A/D175A): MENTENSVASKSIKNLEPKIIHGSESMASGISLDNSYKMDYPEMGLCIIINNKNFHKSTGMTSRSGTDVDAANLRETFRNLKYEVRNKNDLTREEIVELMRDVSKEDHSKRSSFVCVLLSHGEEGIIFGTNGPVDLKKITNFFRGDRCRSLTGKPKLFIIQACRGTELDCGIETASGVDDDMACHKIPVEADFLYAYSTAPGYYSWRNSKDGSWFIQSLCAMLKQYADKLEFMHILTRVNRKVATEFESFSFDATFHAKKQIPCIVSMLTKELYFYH
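Assay system – Procaspase-3 D3A mutant · Benchmarks – DMSO low control, extra-enzyme high control · Technique – 405 nm absorbance of p-nitroaniline, reads at 0 and 120 min · Doses – 8.5 µM nominal · Measure – % activation between DMSO and enzyme-spiked controls · Also added – Ac-DEVD-pNA chromogenic peptide substrate · Schedule – 1 h compound preincubation, 2 h substrate hydrolysis at 25 °C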
HIF activator: HIF pathway transcriptional activators, primary screen, cell-based, U2OS HRE-luciferase, luminescence; actives 0.32% (n = 300,000); activation, % at 7.5 µM (by protocol); AID 1910, 2009; U2OS HRE-luciferase reporter; normalized: DMSO 0%, desferrioxamine 100%;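 active means mean activation of at least 10% of the iron chelator positive control signal, with at least half of replicates also reaching 10%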
Neddylation inh: inhibitors of cullin neddylation, primary screen, biochemical, TR-FRET, uHTS, NAE and Ubc12. NEDD8-conjugating enzyme Ubc12 (Homo sapiens) + NEDD8-activating enzyme E1 regulatory …. inhibition, % at 25 µM. actives 0.58% (n = 360,000); in the data active means inhibition above about 36%
Calb FLC: C. albicans growth inhibition with fluconazole, primary screen, CaCi-2 strain, Alamar Blue fluorescence; actives 0.57% (n = 300,000); growth inhibition, % (test concentration not listed); AID 1979, 2009; C. albicans CaCi-2 + fluconazole, 48 h;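 active means growth inhibition above about 58% in most replicates, limit read from the data, passing the limit was not always enough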;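 further: all wells also contain fluconazole at 8 µg/ml as a sub-toxic cotreatment; 0% = median of DMSO wells and 100% = median of geldanamycin control wells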
GAA850 FXN act: FXN promoter activators, primary screen, cell-based, luciferase luminescence, HEK293 lucGAA850; HEK293 lucGAA850 FXN promoter luciferase reporter, 24 h; percent of 10 µM SAHA response; AID 540364, 2011; actives 0.56% (n = 360,000); activation, % at 6 µM;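 active means activation above the average of all compounds screened plus 3 SD, cutoff fixed separately per campaign, cut at about 7.5% in these data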;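 further: 0% = DMSO wells and 100% = 10 µM SAHA wells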
proCasp7 act: procaspase-7 activators, primary screen, counter-screen for procaspase-3 activator project, biochemical, absorbance, HTS, human | recombinant procaspase-7, Ac-DEVD-pNA absorbance 405 nm; D23A/D198A/D206A triple mutant, cannot self-cleave; scale: DMSO 0, 5 µM enzyme 100 | Caspase-7 (Homo sapiens), P55210 | activation, % at 8.5 µM | AID 463210, 2010 | actives 0.093% (n = 330,000);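 active means percent activation above the screen-wide mean plus 3 SD, cut at about 25% in these data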
Target sequence (P55210 whole entry D23A/D198A/D206A): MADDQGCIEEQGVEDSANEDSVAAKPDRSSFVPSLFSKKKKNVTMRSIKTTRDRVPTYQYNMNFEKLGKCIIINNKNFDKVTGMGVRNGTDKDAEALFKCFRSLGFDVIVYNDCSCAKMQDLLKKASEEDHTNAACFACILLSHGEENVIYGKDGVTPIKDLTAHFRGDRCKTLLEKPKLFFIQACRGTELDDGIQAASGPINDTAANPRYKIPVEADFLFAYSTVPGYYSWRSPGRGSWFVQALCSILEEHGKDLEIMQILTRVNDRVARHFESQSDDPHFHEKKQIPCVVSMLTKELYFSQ
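Test system: Procaspase-7 triple mutant (PC-7 D3A). Also added: Ac-DEVD-pNA substrate, 400 µM as added. Schedule: 1 h enzyme–compound preincubation and 2 h substrate reaction, both 25 °C. Signal: p-Nitroaniline absorbance at 405 nm, read at 0 and 120 min. Control set: low DMSO alone, high DMSO plus 5 µM PC-7.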
* = called active by the depositor; i = inactive; . = not tested or not shown.

SMILES	procasp3 activ	HIF activator	Neddylation inh	Calb FLC	GAA850 FXN act	proCasp7 act
COc1ccc(-c2cc(C(=O)N3CC(C)CC(C)C3)c3ccccc3n2)cc1OC (stereo not drawn)	0	0	57*	0	-3	12
CC(C)Cc1ccc(CN2CCCC(NC(=O)CCN3CCCO3)C2)cc1 (stereo not drawn)	7	0	12	88*	0	4
CC(C)c1ccc2oc(-c3ccc(NC(=O)c4ncn[nH]4)cc3)nc2c1	1	1	.	88*	.	3
CN1CCN(S(=O)(=O)c2ccc3c4c(cccc24)C(=O)N3)CC1	-3	-1	.	19	0	-3
Cc1cc(C)nc(N/N=C/c2ccccc2OCc2ccc(Br)cc2)n1	-12	2	-8	-9	3	8
CCN1CCN(CCCOc2ccc(-c3ccccc3)cc2)CC1	-2	60*	.	-20	.	-5
COc1ccc(C(=O)Nc2ccc3c(c2)OCO3)cc1S(=O)(=O)N1CCOCC1	.	.	-1	.	0	.
CC(=O)Nc1ccc(S(=O)(=O)Nc2ccc(S(=O)(=O)Nc3nccs3)cc2)cc1	-2	23*	12	9	-1	-6
C=CCNc1sc(C(=O)c2ccc(C)cc2)c(N)c1C#N	-113	0	-4	12	3	-6
Cc1cc(-c2nnnn2-c2cc(Cl)cc(Cl)c2)no1	3	13*	-3	-1	-1	4
COc1ccc2c(c1OC)C(=O)N(c1ccc(OCc3ccccc3)cc1)C2=O	-2	0	-2	14	2	-2
Cc1ccc(NNC(=O)c2ccno2)cc1C	-2	-1	3	93*	3	-10
c1ccc(-c2noc(CSc3nnc(Cc4cccs4)n3-c3ccccc3)n2)cc1	1	0	-1	-2	-1	5
COc1cccc(C(NC(C)=O)c2ccc3cccnc3c2O)c1 (stereo not drawn)	4	38*	-2	80*	-9	-2
O=C(Nc1ccccc1)[C@@H]1CCCN1S(=O)(=O)c1ccc(Cl)cc1	-5	.	-4	.	0	4
c1ccc2sc(NN=C3CCCCCC3)nc2c1	-4	0	10	106*	0	-2
CCN(c1ccccc1)S(=O)(=O)c1ccc(C(=O)Nc2nnc(C3CC3)o2)cc1	-6	0	5	79*	-1	3
CCN(CC)CCNC(=O)c1ccc(NC(=O)/C=C/c2cc(OC)c(OC)c(OC)c2)cc1	13	0	24	66*	1	8
COc1ccccc1Sc1nc(-c2ccccn2)ncc1OC	1	2	-6	3	-1	-3
CCOC1=C2[C@@H](CN(S(=O)(=O)c3ccc(C)cc3)[C@H]2c2ccccc2F)[C@H]2C(=O)NC(=O)[C@H]2C1	.	.	0	.	.	.
COc1ccccc1C(O)c1nccn1C (stereo not drawn)	0	0	3	0	0	1
CC(C)(O)[C@H]1Cc2cc3ccc(=O)oc3cc2O1	9	-16	.	18	5	4
CC(=O)c1cc(C#N)c(N2CCCC2)nc1C	-1	0	1	93*	0	6
O=C(NCc1ccc(F)cc1)C(c1ccccc1)N(CC1CCCO1)C(=O)Cn1nnc2ccccc21 (stereo not drawn)	5	0	-2	92*	-4	0
Cc1nn2c([nH]c(=O)c3ccccc32)c1C=O	6	-1	13	83*	0	0
SMILES	procasp3 activ	HIF activator	Neddylation inh	Calb FLC	GAA850 FXN act	proCasp7 act
Oc1ccc2ccccc2c1/C=N/Nc1nnc(-c2ncc[nH]2)c2ccccc12	2	82*	-4	108*	-5	4
O=C(CC1NCCNC1=O)Nc1ccc(Cl)c(Cl)c1 (stereo not drawn)	4	-34	-1	-2	3	9
Cc1cccnc1NC(=O)c1ccc2c(c1)OCCO2	9	2	15	0	3	11
Cc1cc(/C=N/NC(=O)c2cccc(N(C)C)c2)c(C)n1-c1cc(C(=O)O)cc(C(=O)O)c1	.	1	39*	-1	5	.
CC/C(=N/NC(=O)c1ccccc1O)c1c(C)[nH]n(-c2ccccc2)c1=O	1	0	38	101*	2	1
Cc1ccc2nsnc2c1NC(=O)COc1ccccc1F	-3	0	7	114*	0	-1
Cc1ccc(Cl)cc1N1CCN(S(=O)(=O)c2c(C)[nH]c(C)c2C(=O)N2CCCCC2)CC1	11	0	8	-3	-1	4
CC(Sc1nnc(C(C)Oc2ccc(F)cc2)o1)C(=O)NCc1ccc2c(c1)OCO2 (stereo not drawn)	.	.	-9	.	0	.
C(=NN1CCCCCC1)c1ccccc1	.	.	8	.	-2	.
O=C(O)c1ccc(N=Nc2c(O)[nH]c3cc(Cl)ccc23)cc1	-8	2	26	1	9.8*	-1
CC(O)[C@@H](NC(=O)C1CCC(CNC(=O)[C@H](Cc2ccccc2)NC(=O)OC(C)(C)C)CC1)C(=O)O (stereo partly drawn)	3	-1	-7	-10	0	1
C#CCOC(=O)Nc1cccn(Cc2c(Cl)cccc2Cl)c1=O	0	2	15	-29	-1	5
CC(C)n1ncc2c(C(=O)NCC(=O)Nc3ccccc3Br)cc(C3CC3)nc21	-2	.	40*	.	0	-1
Cc1[nH]n(-c2cccc3ccccc23)c(=O)c1/C=N/NC(=O)c1cccc([N+](=O)[O-])c1	-3	0	-23	80*	-1	2
CC(=O)c1c(C)[nH]c(C(=O)Nc2ccc(C)c(C)c2)c1C	0	1	5	96*	2	-2
OC[C@@H]1CN(Cc2ccc(-c3ccccc3)cc2)C[C@H](n2cnc3c(NC4CCC4)ncnc32)O1	.	.	5	.	-5	.
CNC(=S)/N=C/NOCc1ccc(Cl)cc1Cl	-6	0	1	93*	-2	-9
CCNC(=S)NNC(=O)c1cc(-c2cccc(C)c2)nc2ccccc12	10	1	-6	116*	6	-8
Cc1ccccc1-c1cccc([C@@H]2C[C@H]3[C@H](CON3C)CN2Cc2cc(Cl)cc(Cl)c2)c1	.	.	0	.	0	.
CN(CCOc1ccc(Cl)cc1)C(=O)c1cc(-c2ccco2)nc2ccccc12	-3	0	62*	-9	-4	-23

Compound activity (PubChem)
